IDH1 mut inh: blocks human IDH1 R132H reductase activity; O75874; diaphorase/resazurin fluorescence, 60 min; inhibition, % at 10 µM; hit rate 0.18% among 70,000; in the data active = inhibition above about 34%; inconclusive = no clear call, values can overlap the other calls; inactive = below about 11%;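 note: 0% = DMSO and 100% = no enzyme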
Target sequence (O75874 whole entry R132H): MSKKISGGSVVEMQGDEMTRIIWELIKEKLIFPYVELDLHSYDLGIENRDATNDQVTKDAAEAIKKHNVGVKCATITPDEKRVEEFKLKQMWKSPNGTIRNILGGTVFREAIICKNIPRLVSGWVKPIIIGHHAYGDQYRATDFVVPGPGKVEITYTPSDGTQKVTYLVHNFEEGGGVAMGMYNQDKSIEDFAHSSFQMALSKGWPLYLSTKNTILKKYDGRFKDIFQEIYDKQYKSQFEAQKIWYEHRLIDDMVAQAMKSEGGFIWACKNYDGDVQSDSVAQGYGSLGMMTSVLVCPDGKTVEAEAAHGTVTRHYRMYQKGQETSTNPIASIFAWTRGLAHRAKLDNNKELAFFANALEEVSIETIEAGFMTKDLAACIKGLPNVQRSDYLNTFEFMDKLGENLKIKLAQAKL
GASC1 inh: blocks human GASC-1 (KDM4C) demethylase activity; Q9H3R0; GST-KDM4C 2-372, H3K9me3 peptide, LANCE TR-FRET; inhibition, % at 12.5 µM; hit rate 0.15% among 96,000;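 active = mean replicate inhibition above about 25%, with at least 55% of replicates also reaching it, limit read from the data, passing the limit was not always enough; inconclusive = only one of those two conditions met; inactive = neither condition met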
Target sequence (Q9H3R0 2-372 limits assumed): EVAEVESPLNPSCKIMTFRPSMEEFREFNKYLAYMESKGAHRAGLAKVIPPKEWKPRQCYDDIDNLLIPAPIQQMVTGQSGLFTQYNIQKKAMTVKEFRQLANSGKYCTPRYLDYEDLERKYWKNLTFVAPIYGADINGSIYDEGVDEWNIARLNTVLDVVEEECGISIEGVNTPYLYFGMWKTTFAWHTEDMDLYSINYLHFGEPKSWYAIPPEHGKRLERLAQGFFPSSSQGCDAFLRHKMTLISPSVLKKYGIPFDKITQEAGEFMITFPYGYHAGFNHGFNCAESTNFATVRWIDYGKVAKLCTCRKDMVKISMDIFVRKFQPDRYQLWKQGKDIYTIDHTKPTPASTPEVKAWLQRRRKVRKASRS
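Test system – GST-tagged GASC-1 (JMJD2C) catalytic fragment, aa 2-372 · Medium – HEPES buffer, pH 7.5, plus ascorbate · Reagent – H3K9me3 peptide with Fe(II)/2OG · Compound – one test concentration per compound · Timing – 30 min reaction, 60 min detection, RT · Technique – TR-FRET with Eu antibody and ULight streptavidin, EDTA stop · Read-out basis – inhibition from TR-FRET ratio decrease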
T cruzi growth-1: inhibitors of T. cruzi proliferation | T. cruzi beta-gal in NIH3T3, GalScreen luminescence, 90 h | inhibition, % at 8.34 µM | hit rate 5.9% among 77,000 | AID 624255;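 active = mean inhibition above about 93%, with at least 55% of replicates each passing it, limit read from the data, passing the limit was not always enough; inconclusive = only one of those two conditions holds; inactive = neither condition holds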
T cruzi growth-2: blocks T. cruzi growth in NIH3T3 host cells; shares compounds with T cruzi growth-1; T. cruzi beta-gal in NIH3T3, GalScreen luminescence, 90 h; inhibition, % at 8.35 µM; hit rate 72% among 5,600;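 active = mean replicate inhibition above about 95% and at least 55% of replicates individually reaching it, limit read from the data; inconclusive = only one of the two criteria is met; inactive = neither criterion is met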
T cruzi growth-3: Trypanosoma cruzi proliferation inhibition. shares compounds with T cruzi growth-1. T. cruzi beta-gal in NIH3T3, GalScreen luminescence, 90 h. inhibition, % at 2.09 µM. hit rate 21% among 5,600. AID 651740;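 active = mean inhibition above about 95%, with at least 55% of replicates also reaching it, limit read from the data; inconclusive = meets just one of the two conditions; inactive = meets neither condition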;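 note: plate controls were neutral control median for no effect and positive control median for full effect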
3T3 cytotox: kills mouse NIH/3T3 fibroblasts. NIH/3T3 viability, CellTiter-Glo ATP luminescence, 90 h. hit rate 14% among 5,600. AID 651742. shares compounds with T cruzi growth-1. cytotoxicity (signal decrease), % at 8.35 µM;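 active = mean signal decrease across replicates above about 35% based on untreated-well scatter, with enough replicates individually passing, limit read from the data; inconclusive = no rule stated though some were filed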;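 note: 0% = median of neutral control wells and 100% = median of positive control wells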
3T3 cytotox 2: NIH/3T3 (mouse) viability loss | shares compounds with T cruzi growth-1 | NIH/3T3 viability, CellTiter-Glo ATP luminescence, 90 h | inhibition, % at 24.9 µM | hit rate 56% among 5,600;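 active = mean loss of cell viability signal at or above a set limit, and enough replicates individually reaching it; inconclusive = meets only the mean limit or only the replicate share; inactive = meets neither condition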;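 note: 0% = median of neutral control wells and 100% = median of positive control wells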
* = called active by the depositor; ? = inconclusive; . = no result shown. This excerpt belongs to a sample that is enriched for hits.

SMILES	IDH1 mut inh	GASC1 inh	T cruzi growth-1	T cruzi growth-2	T cruzi growth-3	3T3 cytotox	3T3 cytotox 2
Cc1cccc(OCC(=O)Nc2cc(C(F)(F)F)ccc2N2CCOCC2)c1	-0.2	.	.	.	.	.	.
CC(=O)c1cccc(N(CC(=O)Nc2ccc(Br)cc2F)S(C)(=O)=O)c1	0.0	.	.	.	.	.	.
N#Cc1c(C(F)(F)F)cc(-c2cccs2)nc1SCC(O)CN1CCSCC1 (stereo unspecified)	0.0	.	.	.	.	.	.
C/C=C/c1ccc2c(c1)O[C@@H](CN(C)S(=O)(=O)c1ccc(C)cc1)[C@@H](C)CN([C@@H](C)CO)S2(=O)=O	-9.7	-0.8	98.2*	108.2*	87.5	15.6	43.1*
COc1ccc(S(=O)(=O)N(C)CC(=O)Nc2ccccc2Cl)cc1	0.3	.	.	.	.	.	.
COc1cccc(NC(=O)N2[C@H](CO)[C@@H](c3ccccc3)[C@H]2CNC(C)C)c1	.	2.8	103.6*	72.6	45.2	-1.8	-2.9
NC(=O)c1ccccc1NC(=O)COc1cccc2ccccc12	1.4	.	.	.	.	.	.
N#Cc1ccc(NC(=O)CCC(=O)O)cc1	2.5	.	.	.	.	.	.
C[C@H](CO)N1C[C@H](C)[C@@H](CN(C)Cc2ccc(C(=O)Nc3ccccc3N)cc2)Oc2c(cccc2N(C)C)C1=O	0.0	3.7	?	101.5*	13.3	9.7	33.0*
COc1cc(OC)cc(-c2nnc(SCC(=O)Nc3ccc(F)cc3)o2)c1	-0.1	.	.	.	.	.	.
COCC(=O)N1CCCCN2[C@H](CO)[C@H](c3ccc(-c4ccc(C)cc4)cc3)[C@@H]2C1	.	-0.6	90.9	.	.	.	.
O=C(c1ccc(F)cc1)N1CCCCN2[C@H](CO)[C@H](c3ccc(-c4ccccc4)cc3)[C@@H]2C1	.	-0.3	-20.1	.	.	.	.
Cc1ccccc1-c1ccc([C@H]2[C@@H](CO)N3CCCCN(Cc4cccnc4)C[C@H]23)cc1	.	-0.9	109.1*	105.7*	90.8	45.6*	106.1*
CN(C)C(=O)c1ccc(-c2ccc3c(c2)[C@H]2[C@H](CCN2C(=O)C2CCOCC2)[C@@H](CO)N3C)cc1	.	1.7	101.0*	97.7*	69.9	-6.8	-2.8
Cc1cc(NC(=O)CN(c2cccc(Cl)c2)S(C)(=O)=O)ccc1Br	0.3	.	.	.	.	.	.
CN(C)CC(=O)N1CCCCN2[C@H](CO)[C@H](c3ccc(-c4cccnc4)cc3)[C@@H]2C1	.	-1.7	63.8	.	.	.	.
COc1ccc(C(=O)Nc2ccccc2)cc1S(=O)(=O)Nc1cccnc1	0.1	.	.	.	.	.	.
COc1ccccc1-c1ccc2c(c1)O[C@H](CN(C)S(=O)(=O)c1ccccc1)[C@H](C)CN([C@@H](C)CO)S2(=O)=O	-0.4	.	?	102.5*	63.1	16.9	44.3*
Cc1ccccc1-c1ccc([C@H]2[C@@H](CO)N3CCCCN(C(=O)Nc4ccc(F)cc4)C[C@H]23)cc1	.	-0.6	100.8*	97.9*	?	93.7*	103.1*
COc1cccc(C(=O)NCCN=C2NS(=O)(=O)c3ccccc32)c1	-0.5	.	.	.	.	.	.
COc1ccccc1-c1ccc2c(c1)O[C@H](CN(C)S(=O)(=O)c1ccccc1)[C@H](C)CN([C@H](C)CO)S2(=O)=O	.	.	95.0*	104.6*	41.7	24.8	36.7*
O=C(NCCc1ccccc1)[C@@H]1[C@@H](CO)[C@@H]2Cn3c(cccc3=O)[C@H]1N2C(=O)C1CC1	.	-1.5	21.4	.	.	.	.
N#C[C@@H]1[C@@H](c2ccc(C#Cc3ccccc3F)cc2)[C@H](CO)N1C(=O)C1CCC1	.	0.6	92.5	.	.	.	.
NC(=O)CSc1nc(N)c(-c2ccccc2)c(=O)[nH]1	0.2	.	.	.	.	.	.
COc1cccc(NC(=O)CSc2nncn2C)c1	1.0	.	.	.	.	.	.
SMILES	IDH1 mut inh	GASC1 inh	T cruzi growth-1	T cruzi growth-2	T cruzi growth-3	3T3 cytotox	3T3 cytotox 2
CCOc1ccccc1NC(=O)CSc1ncnc2sc(C)c(C)c12	-0.9	.	.	.	.	.	.
CN(C)CC(=O)N1CCCCN2[C@@H](CO)[C@@H](c3ccc(-c4cccnc4)cc3)[C@@H]2C1	.	-0.6	?	?	29.5	3.0	-0.7
CCOC(=O)c1cc(C)sc1NC(=O)CC1Sc2ccccc2NC1=O (stereo unspecified)	-0.3	.	.	.	.	.	.
O=C(CN1CCN(S(=O)(=O)c2ccc3ccccc3c2)CC1)Nc1ccc(Br)cc1	0.2	.	.	.	.	.	.
C[C@H](CO)N1C[C@H](C)[C@@H](CN(C)Cc2ccc3c(c2)OCO3)OCCCC[C@H](C)Oc2ccc(NC(=O)c3ccncc3)cc2C1=O	0.5	7.3	102.9*	1.6	1.1	-25.1	-16.8
O=C(COc1cc(O)c2c(=O)c3ccccc3oc2c1)c1ccc(Cl)cc1	0.0	.	.	.	.	.	.
O=C(CC1NC2CCCCC2NC1=O)Nc1ccc([N+](=O)[O-])cc1 (stereo unspecified)	-0.7	.	.	.	.	.	.
CCCC#Cc1ccc2c(c1)O[C@@H](CN(C)Cc1ccncc1)[C@H](C)CN([C@@H](C)CO)S2(=O)=O	6.4	4.9	120.9*	101.0*	107.1*	62.9*	103.7*
C[C@@H]1CN([C@@H](C)CO)C(=O)c2cccc(NC(=O)NC3CCCCC3)c2O[C@@H]1CN(C)Cc1ccccc1	1.5	-2.0	-96.7	.	.	.	.
C[C@H](CO)N1C[C@H](C)[C@H](CN(C)Cc2ccc(Cl)c(Cl)c2)Oc2c(NC(=O)Nc3ccc(F)cc3)cccc2C1=O	.	-4.4	60.4	.	.	.	.
O=C(C[C@@H]1C[C@H]2c3cc(NC(=O)c4ccc5c(c4)OCO5)ccc3O[C@H]2[C@@H](CO)O1)NCc1ccc(Oc2ccccc2)cc1	0.0	-0.6	120.2*	74.8	5.5	44.7*	93.9*
C[C@H]1CN([C@@H](C)CO)C(=O)c2cccc(NC(=O)c3ccc(-c4nccs4)cc3)c2O[C@H]1CN(C)Cc1ccc(C(F)(F)F)cc1	.	0.8	81.4	.	.	.	.
C[C@@H]1CN([C@H](C)CO)C(=O)c2cccc(NC(=O)c3ccncc3)c2O[C@H]1CN(C)Cc1ccc(C(=O)Nc2ccccc2N)cc1	.	17.4	99.6*	106.5*	90.8	2.8	25.5
O=C(C1CC1)N1CC[C@@H]2[C@H]1c1cc(C#Cc3ccc(F)cc3)ccc1N[C@@H]2CO	.	-3.0	63.8	.	.	.	.
COc1ccc(NC(=O)Nc2ccc3c(c2)C(=O)N([C@H](C)CO)C[C@H](C)[C@H](CN(C)C(=O)Nc2ccc4c(c2)OCO4)OCCCC[C@H](C)O3)cc1	1.5	-0.5	?	110.9*	65.8	-5.3	-12.2
CC(C)NC(=O)N1CCCCN2[C@H](CO)[C@H](c3ccc(C#C[C@@H](C)O)cc3)[C@@H]2C1	.	0.7	68.1	.	.	.	.

Assay outcomes (PubChem BioAssay)
